From ChEMBL document CHEMBL1759832, “Discovery of torezolid as a novel 5-hydroxymethyl-oxazolidinone antibacterial agent” (Eur J Med Chem, 2011)
In brackets after ≈: the same amount, converted by molar mass.

What was measured:
Enterococcus = assay: Antibacterial activity against vancomycin-resistant Enterococcus by agar dilution method; assay type: functional
How it was run: (§1)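 MIC by CLSI agar dilution on Mueller-Hinton agar for S. aureus (MSSA, MRSA) and Enterococcus faecium (VRE).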

Staphylococcus aureus [1] = assay: Antibacterial activity against methicillin-resistant Staphylococcus aureus by agar dilution method; assay type: functional; how it was run: as §1
Staphylococcus aureus [2] = assay: Antibacterial activity against methicillin-susceptible Staphylococcus aureus by agar dilution method; assay type: functional; how it was run: as §1
Haemophilus influenzae = assay: Antibacterial activity against Haemophilus influenzae by agar dilution method; assay type: functional
How it was run: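 CLSI agar dilution; Haemophilus test medium used for H. influenzae; read-out MIC.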

Staphylococcus aureus [3] = assay: Antibacterial activity against methicillin-susceptible Staphylococcus aureus Smith infected po dosed ICR mouse assessed as protection against mouse mortality administered 1 hr after infection measured up to 7 days; assay type: functional
How it was run: (§2)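 Male outbred ICR mice (4-week-old, 18-20 g) infected intraperitoneally with S. aureus Smith, 2.9 × 10⁷ CFU/mouse in 5% mucin. Compounds given orally or intravenously 1 h after infection, eight mice per group. Mortality followed for 7 days. ED50 taken as the dose protecting 50% of infected mice from death.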

[4] = Chemical stability of compound in distilled water assessed as compound remaining at 100 ug/ml after 8 hrs; assay type: physicochemical
[5] = Chemical stability of compound in distilled water assessed as compound remaining at pH 7 at 100 ug/ml after 8 hrs; assay type: physicochemical; conditions: buffer, pH 7, 8 h
[6] = Aqueous solubility of compound in distilled water; assay type: physicochemical
How it was run: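 Water added stepwise with repeated vortexing until solution turned transparent; solubility = amount dissolved divided by total distilled water volume in the final clear solution; triplicate, averaged.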

[7] = Chemical stability of compound in distilled water assessed as compound remaining at pH 5 at 100 ug/ml after 8 hrs; assay type: physicochemical; conditions: buffer, pH 5, 8 h
[8] = Chemical stability of compound in distilled water assessed as compound remaining at pH 3 at 100 ug/ml after 8 hrs; assay type: physicochemical; conditions: buffer, pH 3, 8 h
[9] = Half life in ICR mouse at 10 mg/kg, iv by LC/MS/MS analysis; assay type: ADME, organism-based; parameters: dose 10 mg/kg, route intravenous; conditions: in vivo
How it was run: (§3)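 Single 10 mg/kg dose given orally by feeding tube or iv via tail vein to male ICR mice (4-week-old, 18-20 g). Plasma acidified with 1 N HCl, stored at -70 °C, analysed by LC/MS/MS. Parameters from mean plasma concentrations. For prodrug dosing, values are based on the active parent detected.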

[10] = AUC in ICR mouse at 10 mg/kg, po by LC/MS/MS analysis; assay type: ADME, organism-based; parameters: dose 10 mg/kg, route oral; conditions: plasma; how it was run: as §3
[11] = Cmax in ICR mouse at 10 mg/kg, po by LC/MS/MS analysis; assay type: ADME, organism-based; parameters: dose 10 mg/kg, route oral; conditions: in vivo; how it was run: as §3
[12] = Clearance in ICR mouse at 10 mg/kg, iv by LC/MS/MS analysis; assay type: ADME, organism-based; parameters: dose 10 mg/kg, route intravenous; conditions: in vivo; how it was run: as §3
[13] = Tmax in ICR mouse at 10 mg/kg, po by LC/MS/MS analysis; assay type: ADME, organism-based; parameters: dose 10 mg/kg, route oral; conditions: in vivo; how it was run: as §3
[14] = Volume of distribution at steady state in ICR mouse at 10 mg/kg, iv by LC/MS/MS analysis; assay type: ADME, organism-based; parameters: dose 10 mg/kg, route intravenous; conditions: in vivo, read-out: Vdss; how it was run: as §3
[15] = AUC in ICR mouse at 10 mg/kg, iv by LC/MS/MS analysis; assay type: ADME, organism-based; parameters: dose 10 mg/kg, route intravenous; conditions: plasma; how it was run: as §3
[16] = Oral bioavailability in ICR mouse at 10 mg/kg by LC/MS/MS analysis; assay type: ADME, organism-based; conditions: in vivo; how it was run: as §3
[17] = Half life in ICR mouse at 10 mg/kg, po by LC/MS/MS analysis; assay type: ADME, organism-based; parameters: dose 10 mg/kg, route oral; conditions: in vivo; how it was run: as §3
Streptococcus pneumoniae = assay: Antibacterial activity against penicillin-resistant Streptococcus pneumoniae by agar dilution method; assay type: functional
Staphylococcus aureus [18] = assay: Antibacterial activity against methicillin-sensitive Staphylococcus aureus Smith infected iv dosed ICR mouse assessed as protection against mouse mortality administered 1 hr after infection measured up to 7 days; assay type: functional; how it was run: as §2
Staphylococcus aureus [19] = assay: Antibacterial activity against methicillin-sensitive Staphylococcus aureus Smith infected po dosed ICR mouse assessed as protection against mouse mortality administered 1 hr after infection measured up to 7 days; assay type: functional; how it was run: as §2
Staphylococcus aureus [20] = assay: Antibacterial activity against methicillin-resistant Staphylococcus aureus Smith infected po dosed ICR mouse assessed as protection against mouse mortality administered 1 hr after infection measured up to 7 days; assay type: functional; how it was run: as §2
Staphylococcus aureus [21] = assay: Antibacterial activity against methicillin-resistant Staphylococcus aureus Smith infected iv dosed ICR mouse assessed as protection against mouse mortality administered 1 hr after infection measured up to 7 days; assay type: functional; how it was run: as §2

SMILES	MIC (Enterococcus) [µg/mL]	MIC (Staphylococcus aureus [1]) [µg/mL]	MIC (Staphylococcus aureus [2]) [µg/mL]	MIC (Haemophilus influenzae) [µg/mL]	ED50 (Staphylococcus aureus [3]) [mg/kg]	Stability [4] [%]	Stability [5] [%]	Stability [7] [%]	Stability [8] [%]	also measured
Cn1nnc(-c2ccc(-c3ccc(N4C[C@H](Cn5nccn5)OC4=O)cc3F)cn2)n1	16 (≈ 38 µM)	16 (≈ 38 µM)	16 (≈ 38 µM)	–	–	–	–	–	–	–
Cn1nnc(-c2ccc(-c3ccc(N4C[C@H](Cn5ccnn5)OC4=O)cc3F)cn2)n1	0.125 (≈ 0.297 µM)	0.25 (≈ 0.593 µM)	0.25 (≈ 0.593 µM)	2 (≈ 4.75 µM)	5.74	–	–	–	–	–
Cn1nnc(-c2ccc(-c3ccc(N4C[C@H](COC(=O)CCN)OC4=O)cc3F)cn2)n1.O=C(O)C(F)(F)F	–	–	–	–	–	96.9	94.9	99.5	99.6	solubility [6]: 2.6 mg/mL
CN(C)CC1CN(c2ccc(-c3ccc(-c4nnn(C)n4)nc3)c(F)c2)C(=O)O1 (single isomer, unassigned)	–	8 (≈ 20.1 µM)	4 (≈ 10.1 µM)	–	–	–	–	–	–	–
C[C@H](N)C(=O)OC[C@H]1CN(c2ccc(-c3ccc(-c4nnn(C)n4)nc3)c(F)c2)C(=O)O1.O=C(O)C(F)(F)F	–	–	–	–	–	90.7	6.3	87.8	97	solubility [6]: > 50 mg/mL
Cc1nnc(-c2ccc(-c3ccc(N4C[C@H](CO)OC4=O)cc3F)cn2)o1	0.5 (≈ 1.35 µM)	0.5 (≈ 1.35 µM)	0.5 (≈ 1.35 µM)	4 (≈ 10.8 µM)	4.2	–	–	–	–	–
Cn1nnc(-c2ccc(-c3ccc(N4C[C@H](Cn5cncn5)OC4=O)cc3F)cn2)n1	1 (≈ 2.37 µM)	2 (≈ 4.75 µM)	2 (≈ 4.75 µM)	–	> 30	–	–	–	–	–
Cn1nnc(-c2ccc(-c3ccc(N4C[C@H](CO)OC4=O)cc3F)cn2)n1 [TEDIZOLID]	0.125 (≈ 0.338 µM)	0.5 (≈ 1.35 µM)	0.5 (≈ 1.35 µM)	4 (≈ 10.8 µM)	8.8	–	–	–	–	half-life [9]: 3.49 h; AUC [10]: 49800 ng·h/mL; Cmax [11]: 4620 ng/mL; clearance [12]: 1.61 mL/min/kg; Tmax [13]: 2 h; Vd [14]: 0.512 L/kg; AUC [15]: 103000 ng·h/mL; bioavailability [16]: 48.5%; half-life [17]: 3.12 h
Cn1nnc(-c2ccc(-c3ccc(N4C[C@H](COc5ccon5)OC4=O)cc3F)cn2)n1	0.25 (≈ 0.572 µM)	0.5 (≈ 1.14 µM)	0.5 (≈ 1.14 µM)	–	> 30	–	–	–	–	–
Cn1nnc(-c2ccc(-c3ccc(N4C[C@H](CNC(=O)CO)OC4=O)cc3F)cn2)n1	0.25 (≈ 0.585 µM)	1 (≈ 2.34 µM)	1 (≈ 2.34 µM)	–	> 30	–	–	–	–	–
Cn1nnc(-c2ccc(-c3ccc(N4C[C@H](COC(=O)CN)OC4=O)cc3F)cn2)n1.O=C(O)C(F)(F)F	–	–	–	–	–	79.5	8.1	92.7	86.6	solubility [6]: 28 mg/mL
CNC[C@H]1CN(c2ccc(-c3ccc(-c4nnn(C)n4)nc3)c(F)c2)C(=O)O1	4 (≈ 10.4 µM)	4 (≈ 10.4 µM)	4 (≈ 10.4 µM)	–	–	–	–	–	–	–
C[C@H](N)C(=O)OC[C@H]1CN(c2ccc(-c3ccc(-c4nnn(C)n4)nc3)c(F)c2)C(=O)O1.Cl	–	–	–	–	–	92.3	7.5	88.1	98	solubility [6]: > 50 mg/mL
CC(C)[C@H](N)C(=O)OC[C@H]1CN(c2ccc(-c3ccc(-c4nnn(C)n4)nc3)c(F)c2)C(=O)O1.O=C(O)C(F)(F)F	–	–	–	–	–	99.4	51.2	97.3	99.9	solubility [6]: 4.7 mg/mL
Cl.Cn1nnc(-c2ccc(-c3ccc(N4C[C@H](COC(=O)CN)OC4=O)cc3F)cn2)n1	–	–	–	–	–	85.7	11.6	93.3	95.1	–
Cl.Cn1nnc(-c2ccc(-c3ccc(N4C[C@H](COC(=O)CCN)OC4=O)cc3F)cn2)n1	–	–	–	–	–	99.9	50.5	94.9	99.9	solubility [6]: 20.4 mg/mL
CC(=O)NC[C@H]1CN(c2ccc(-c3ccc(-c4nnnn4C)nc3)c(F)c2)C(=O)O1	0.125 (≈ 0.304 µM)	0.78 (≈ 1.9 µM)	0.78 (≈ 1.9 µM)	–	–	–	–	–	–	MIC (Streptococcus pneumoniae): 0.39 µg/mL (≈ 0.948 µM)
Cn1nnc(-c2ccc(-c3ccc(N4C[C@H](CNC(=O)c5ccco5)OC4=O)cc3F)cn2)n1	0.5 (≈ 1.08 µM)	1 (≈ 2.16 µM)	1 (≈ 2.16 µM)	16 (≈ 34.5 µM)	> 30	–	–	–	–	–
Cn1nnc(-c2ccc(-c3ccc(N4C[C@H](COC(=O)[C@@H]5CCCN5)OC4=O)cc3F)cn2)n1.O=C(O)C(F)(F)F	–	–	–	–	–	76.4	0.2	65.2	81.9	solubility [6]: < 1.6 mg/mL
Cc1nnc(-c2ccc(-c3ccc(N4C[C@H](COc5ccon5)OC4=O)cc3F)cn2)o1	0.5 (≈ 1.14 µM)	1 (≈ 2.29 µM)	1 (≈ 2.29 µM)	> 16	6.5	–	–	–	–	–
CC(C)[C@H](N)C(=O)OC[C@H]1CN(c2ccc(-c3ccc(-c4nnn(C)n4)nc3)c(F)c2)C(=O)O1.Cl	–	–	–	–	–	99.9	60.9	97.7	99.9	–
Cn1nnc(-c2ccc(-c3ccc(N4C[C@H](CF)OC4=O)cc3F)cn2)n1	1 (≈ 2.69 µM)	1 (≈ 2.69 µM)	1 (≈ 2.69 µM)	64 (≈ 172 µM)	–	–	–	–	–	–
Cc1nnc(-c2ccc(-c3ccc(N4C[C@H](Cn5ccnn5)OC4=O)cc3F)cn2)o1	0.125 (≈ 0.297 µM)	0.25 (≈ 0.593 µM)	0.25 (≈ 0.593 µM)	2 (≈ 4.75 µM)	> 30	–	–	–	–	–
CC(=O)NC[C@H]1CN(c2ccc(N3CCOCC3)c(F)c2)C(=O)O1 [LINEZOLID]	1 (≈ 2.96 µM)	–	–	8 (≈ 23.7 µM)	9.4	–	–	–	–	ED50 (Staphylococcus aureus [18]): 29.1 mg/kg; ED50 (Staphylococcus aureus [19]): 21.4 mg/kg; ED50 (Staphylococcus aureus [20]): 15.6 mg/kg; ED50 (Staphylococcus aureus [21]): 12.9 mg/kg
COCC(=O)NC[C@H]1CN(c2ccc(-c3ccc(-c4nnn(C)n4)nc3)c(F)c2)C(=O)O1	0.5 (≈ 1.13 µM)	1 (≈ 2.27 µM)	1 (≈ 2.27 µM)	16 (≈ 36.2 µM)	20.5	–	–	–	–	–
Cn1nnc(-c2ccc(-c3ccc(N4C[C@H](CNC(=O)c5cccs5)OC4=O)cc3F)cn2)n1	0.5 (≈ 1.04 µM)	0.5 (≈ 1.04 µM)	0.5 (≈ 1.04 µM)	–	> 30	–	–	–	–	–
COC[C@H]1CN(c2ccc(-c3ccc(-c4nnn(C)n4)nc3)c(F)c2)C(=O)O1	2 (≈ 5.2 µM)	2 (≈ 5.2 µM)	2 (≈ 5.2 µM)	–	–	–	–	–	–	–
